Data from PMC12315948 (The FASEB Journal, 2021).
pIC50: −log10 of the molar value.

How the values were obtained:
[1] = system: HeLa cells; assay type: cell-based; conditions: 24 h treatment, 2 h 2.5 µg/mL pyolysin, MTT
In short: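 HeLa cells grown in DMEM with 10% FBS were seeded at 50,000 cells/mL. At 90% confluence they were treated in serum-free medium with vehicle, 100 µM test compound or 10 µM zaragozic acid, for 24 h or for indicated times. Cells were then challenged for 2 h with control medium or 2.5 µg/mL pyolysin. MTT (1 mg/mL, 2 h) was read at OD570 after DMSO lysis. Values are percentage of control; 4 independent experiments.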

[2] = system: HeLa cells; experiment: Cytotoxicity per se in HeLa cells, MTT assay, control challenge; assay type: cell-based
In short: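 HeLa cells were seeded at 50,000 cells/mL in DMEM with 10% FBS. At 90% confluence they received serum-free medium with vehicle, 100 µM test compound or zaragozic acid for 24 h. They were then given a 2 h control-medium challenge without toxin. Viability was measured by MTT (1 mg/mL, 2 h; DMSO lysis; OD570) as percentage of control. Each point is one independent passage (n = 12).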

[3] = system: A549 cells; experiment: Cytoprotection of A549 cells against streptolysin O; assay type: cell-based, human; conditions: 24 h: 100 µM MPEX098 or 10 µM zaragozic acid; 2 h challenge
In short: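 A549 cells were grown in RPMI1640 with 5% FBS, 1% antibiotic-antimycotic and 1% glutamine, then seeded at 50,000 cells/mL. At 90% confluence they were given serum-free medium with vehicle or treatment for 24 h, then challenged 2 h with graded streptolysin O. Viability was read by MTT (1 mg/mL, 2 h, DMSO lysis, OD570). LDH in supernatants was read by the INT/PMS lactate assay at OD450, initially and after 30 min at 37°C, against NADH standards.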

[4] = system: squalene synthase; conditions: squalene synthase cell free assay; cited from earlier work

| SMILES | cytoprotection against pyolysin by isoprenoid treatment [1] | cytotoxic concentration per se [2] [µM] | cell toxicity per se ([2]; MTT assay, control challenge, 100 µM MPEX098 or 10 µM zaragozic acid, 24 h, n = 12) [%] | protection of A549 cells against streptolysin O [3] | pIC50 [4] |
| --- | --- | --- | --- | --- | --- |
| CC(C)=CCC/C(C)=C/CC/C(C)=C/CO[P@@](=O)(O)OP(=O)(O)O (stereo in doubt) [farnesyl diphosphate] | but not farnesyl diphosphate (P = .12) increased cytoprotection |  |  |  |  |
| CC(C)=CCC/C(C)=C/CC/C(C)=C/CC/C(C)=C/COP(=O)(O)OP(=O)(O)O [geranylgeranyl diphosphate] | increased cytoprotection against pyolysin |  |  |  |  |
| C=C(CC[C@]12O[C@H](C(=O)O)[C@@](O)(C(=O)O)[C@](C(=O)O)(O1)[C@H](OC(=O)/C=C/[C@@H](C)C[C@@H](C)CC)[C@H]2O)[C@@H](OC(C)=O)[C@H](C)Cc1ccccc1 [Zaragozic acid, zaragozic acid] |  | […] | 13 ± 3 | protected A549 cells against a range of concentrations of streptolysin O | […] |
